Results: ChEMBL document CHEMBL3351550, “Synthesis and antiangiogenic activity of 6-amido-2,4,5-trimethylpyridin-3-ols” (2014)

How the values were obtained:
Chorioallantoic membrane [1] = test: Antiangiogenic activity in chicken chorioallantoic membrane assessed as inhibition of VEGF-induced blood vessel formation at 0.01 nmol/CAM treated 30 mins after VEGF addition measured after 3 days relative to control; type: functional, cell membranes; settings: Gallus gallus
Method in brief: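 Chick embryo CAM; angiogenesis induced with VEGF (20 ng/CAM) before compound. Compound stock diluted in PBS to 1.0 μM, 10 μL applied to a disk on the CAM, giving 0.01 nmol/CAM. Read-out is the number of new blood vessel branch points in the area under the disk, compared against VEGF-treated CAMs.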

Chorioallantoic membrane [2] = test: Antiangiogenic activity in chicken chorioallantoic membrane assessed as inhibition of VEGF-induced blood vessel formation treated 30 mins after VEGF addition measured after 3 days; type: functional, cell membranes; settings: Gallus gallus
Method in brief: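 VEGF (20 ng/CAM)-induced angiogenesis on chick embryo CAM, with compound applied afterwards on a disk. New vessel branch points under the disk were counted at several doses, mean ± SEM, n at least six. ID50 taken from dose-response curves.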

A549 [3] = test: Antitumor activity in human A549 cells inoculated with chicken chorioallantoic membrane assessed as inhibition of tumor weight at 0.001 pmol/CAM after 5 days; type: functional
Method in brief: (§1)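 A549 cells (2×10^6 cells/CAM) in Matrigel inoculated onto chick CAM and treated once with compound at implantation. The tumor mass grown on the CAM was excised and weighed, and inhibition is relative to untreated controls, means ± S.E.M., at least six embryos.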

A549 [4] = test: Antitumor activity in human A549 cells inoculated with chicken chorioallantoic membrane assessed as inhibition of tumor weight at 0.01 pmol/CAM after 5 days; type: functional; method in brief: as §1
A549 [5] = test: Antitumor activity in human A549 cells inoculated with chicken chorioallantoic membrane assessed as inhibition of tumor weight at 1 pmol/CAM after 5 days; type: functional; method in brief: as §1
A549 [6] = test: Antitumor activity in human A549 cells inoculated with chicken chorioallantoic membrane assessed as inhibition of tumor weight at 0.1 pmol/CAM after 5 days; type: functional; method in brief: as §1
Chorioallantoic membrane [7] = test: Antiangiogenic activity in human A549 cells inoculated with chicken chorioallantoic membrane assessed as inhibition of blood vessel branch points around tumor at 1 pmol/CAM after 5 days; type: functional, Gallus gallus
Method in brief: (§2)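 A549 human lung cancer cells (2×10^6 cells/CAM) in Matrigel implanted on top of the CAM, with compound given once at implantation. New vessel branch points around the tumor were counted as for the VEGF CAM assay. Inhibition is relative to untreated CAMs, mean ± S.E.M. of at least six embryos.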

Chorioallantoic membrane [8] = test: Antiangiogenic activity in human A549 cells inoculated with chicken chorioallantoic membrane assessed as inhibition of blood vessel branch points around tumor at 0.1 pmol/CAM after 5 days; type: functional, Gallus gallus; method in brief: as §2
Chorioallantoic membrane [9] = test: Antiangiogenic activity in human A549 cells inoculated with chicken chorioallantoic membrane assessed as inhibition of blood vessel branch points around tumor at 0.01 pmol/CAM after 5 days; type: functional, Gallus gallus; method in brief: as §2

`Cc1nc(NC(=O)CCc2ccccc2)c(C)c(C)c1O` showed an inhibition (Chorioallantoic membrane [1]) of 74.2%.

With `COc1ccc(C(=O)Nc2nc(C)c(O)c(C)c2C)cc1` the inhibition (Chorioallantoic membrane [1]) was 69.7%.

In the case of `Cc1nc(NC(=O)c2cccs2)c(C)c(C)c1O`, the inhibition (Chorioallantoic membrane [1]) is reported as 74.8%.

`Cc1nc(NC(=O)c2cccc3ccccc23)c(C)c(C)c1O` showed an inhibition (Chorioallantoic membrane [1]) of 75.8%.

Work on `Cc1nc(NC(=O)C(C)(C)C)c(C)c(C)c1O` yielded an inhibition (Chorioallantoic membrane [1]) of 73.2%.

In the case of `Cc1nc(NC(=O)CCCCl)c(C)c(C)c1O`, the inhibition (Chorioallantoic membrane [1]) is reported as 70.2%.

In the case of `CCCCCCCC(=O)Nc1nc(C)c(O)c(C)c1C`, the inhibition (Chorioallantoic membrane [1]) is reported as 74.7%.

In the case of `CCCCCCCCCCCC(=O)Nc1nc(C)c(O)c(C)c1C`, the ID50 (Chorioallantoic membrane [2]) is reported as 14.9 fmol, the “inhibition (INH)” value (A549 [3]) is reported as 21.7% and the “inhibition (INH)” value (A549 [4]) is reported as 26%. For the same molecule, the inhibition (Chorioallantoic membrane [1]) was 57.4%, the “inhibition (INH)” value (A549 [5]) was 38.2% and the “inhibition (INH)” value (A549 [6]) was 31.3%.

For `Cc1nc(NC(=O)C2CCCC2)c(C)c(C)c1O`, the ID50 (Chorioallantoic membrane [2]) was 3.6 fmol, the “inhibition (INH)” value (A549 [3]) was 13.2% and the “inhibition (INH)” value (A549 [4]) was 24%. The inhibition (Chorioallantoic membrane [1]) was 81.8%, the “inhibition (INH)” value (A549 [5]) was 62.7% and the “inhibition (INH)” value (A549 [6]) was 45.1%.

`Cc1nc(NC(=O)c2ccc(C(C)(C)C)cc2)c(C)c(C)c1O` was tested, and the inhibition (Chorioallantoic membrane [1]) was 74.2%.

`Cc1nc(NC(=O)c2ccc3c(c2)OCO3)c(C)c(C)c1O` was tested, and the inhibition (Chorioallantoic membrane [1]) was 64.8%.

For `CCN(CC)CCNC(=O)c1c(C)[nH]c(/C=C2\C(=O)Nc3ccc(F)cc32)c1C`, the ID50 (Chorioallantoic membrane [2]) was 380 fmol and the inhibition (Chorioallantoic membrane [1]) was 88.8%.

For `CCCCCCCCCCCCCCCC(=O)Nc1nc(C)c(O)c(C)c1C`, the inhibition (Chorioallantoic membrane [1]) was 59.9%.

`Cc1nc(NC(=O)c2ccccc2)c(C)c(C)c1O` was tested, and the inhibition (Chorioallantoic membrane [1]) was 77.3%.

For `Cc1nc(NC(=O)Cc2ccccc2)c(C)c(C)c1O`, the inhibition (Chorioallantoic membrane [1]) was 69.6%.

Work on `Cc1nc(NC(=O)c2ccc(F)cc2)c(C)c(C)c1O` yielded an inhibition (Chorioallantoic membrane [1]) of 75.3%.

Work on `Cc1nc(NC(=O)CC(C)C)c(C)c(C)c1O` yielded an inhibition (Chorioallantoic membrane [1]) of 75.6%.

In the case of `CC(=O)Nc1nc(C)c(O)c(C)c1C`, the ID50 (Chorioallantoic membrane [2]) is reported as 8.7 fmol, the “inhibition (INH)” value (A549 [3]) is reported as 20.3% and the “inhibition (INH)” value (A549 [4]) is reported as 34.2%. The inhibition (Chorioallantoic membrane [1]) was 84.8%, the “inhibition (INH)” value (A549 [5]) was 47.7% and the “inhibition (INH)” value (A549 [6]) was 37.9%.

In the case of `Cc1nc(NC(=O)C(C)C)c(C)c(C)c1O`, the inhibition (Chorioallantoic membrane [1]) is reported as 53.2%.

`CN(C)c1ccc(/C=C2\C(=O)Nc3ccccc32)cc1` was tested, and the “inhibition (INH)” value (Chorioallantoic membrane [7]) was 36.2%, the ID50 (Chorioallantoic membrane [2]) was 39.7 fmol and the “inhibition (INH)” value (A549 [4]) was 16.2%. For the same molecule, the “inhibition (INH)” value (Chorioallantoic membrane [8]) was 25.1%, the inhibition (Chorioallantoic membrane [1]) was 78% and the “inhibition (INH)” value (A549 [5]) was 26.8%. For the same molecule, the “inhibition (INH)” value (A549 [6]) was 23.4% and the “inhibition (INH)” value (Chorioallantoic membrane [9]) was 20.8%.

Molecule `Cc1nc(NC(=O)C2CCCCC2)c(C)c(C)c1O` has an inhibition (Chorioallantoic membrane [1]) of 76.3%.

`CC(=O)Nc1ccc(O)cc1` gave an ID50 (Chorioallantoic membrane [2]) of 397 fmol and an inhibition (Chorioallantoic membrane [1]) of 77.9%.
